This is a sample that favours compounds with a hit; in the whole collection about 1.7% have one here.
CHO-K1 Ca PAM: counter-screen for M1 PAMs: effect in parental CHO-K1 cells. hit rate 0.02% among 360,000. AID 602247. ATP EC20, Fluo-8 calcium fluorescence; 0% at ATP EC20, 100% at ATP max. activation, % at 3 µM;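 active = activation above the run cutoff, the mean activation of all test compounds plus 3 SD, cut at about 40% in these data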;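 also: peak over basal fluorescence ratio in a 140 s read after ATP addition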
CHO-K1 Ca antag: M1 antagonist counterscreen hit in parental CHO-K1 cells; ATP-induced calcium, Fluo-8 fluorescence; inhibition, % at 3 µM; hit rate 0.6% among 360,000;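 active = inhibition above a per-plate cutoff, the plate's mean sample inhibition plus 3 SD, cut at about 24% in these data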;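 also: 0% = DMSO plus EC80 ATP and 100% = DMSO alone without ATP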
CHRM5 agonist: CHRM5 agonism in calcium assay. activation, % at 3 µM. CHO-K1 hM5 cells, Fluo-8 calcium fluorescence; 0% DMSO wells, 100% maximal acetylcholine response. hit rate 0.19% among 360,000. P08912;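 active = activation above the run's mean over test compounds plus 3 SD, cut at about 23% in these data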;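 also: signal is peak over basal fluorescence ratio across the kinetic read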
Target sequence (P08912 whole entry, looked up): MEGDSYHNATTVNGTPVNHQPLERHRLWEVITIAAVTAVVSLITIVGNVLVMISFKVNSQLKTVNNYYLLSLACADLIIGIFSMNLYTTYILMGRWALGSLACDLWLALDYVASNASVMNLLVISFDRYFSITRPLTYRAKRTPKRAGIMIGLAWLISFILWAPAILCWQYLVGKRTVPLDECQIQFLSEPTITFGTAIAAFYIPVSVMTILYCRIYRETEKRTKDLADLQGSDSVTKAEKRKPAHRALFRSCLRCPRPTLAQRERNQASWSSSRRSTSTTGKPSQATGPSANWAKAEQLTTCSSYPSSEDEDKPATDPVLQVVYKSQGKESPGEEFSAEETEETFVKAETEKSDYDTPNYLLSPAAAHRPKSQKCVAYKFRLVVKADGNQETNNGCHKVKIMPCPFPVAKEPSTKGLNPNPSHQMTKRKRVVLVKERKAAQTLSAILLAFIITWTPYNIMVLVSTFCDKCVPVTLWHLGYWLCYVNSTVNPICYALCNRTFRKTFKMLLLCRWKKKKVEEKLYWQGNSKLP
M5 PAM: potentiates acetylcholine response at human M5 receptor | activation, % at 3 µM | hit rate 0.3% among 360,000 | CHO-K1 hM5, Fluo-8 calcium, ACh EC20 PAM; 0% = ACh EC20, 100% = ACh EC100 | P08912 | AID 624038;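 active = activation above the run cutoff, the mean activation of all test compounds plus 3 SD, cut at about 18% in these data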
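Measured by: Fluo-8 calcium fluorescence; material: human M5 receptor in CHO-K1 cells; schedule: Post-acetylcholine fluorescence recording 140 s; benchmarks: low control EC20 acetylcholine (0%), high control EC100 acetylcholine (100%); read-out: Max/basal fluorescence ratio as % of EC20–EC100 ACh window; compound: single dose, 3 µM nominal final test concentration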
CHRM5 antagonist: blocks acetylcholine activation of human M5 receptor; inhibition, % at 3 µM; P08912; CHO-hM5 cells, Fluo-8 calcium fluorescence, ACh EC80; hit rate 0.59% among 360,000; AID 624040;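 active = inhibition above a per-plate cutoff, the mean of that plate's test compounds plus 3 SD, cut at about 27% in these data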;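 also: 0% = acetylcholine EC80 with DMSO and 100% = DMSO without agonist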
M1 ag parental: nonselective activator or artifact in parental CHO-K1 cells; Fluo-8 calcium fluorescence; scaled to maximal ATP response, vehicle zero; activation, % at 3 µM; hit rate 0.48% among 360,000; in the data active = activation above about 15%;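 also: untransfected CHO-K1 host cells lacking M1 receptor as counterscreen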
* = called active by the depositor.

Screening Cc1ccc(C(O)(c2ccc(C)c(C)c2)C2CN3CCC2CC3)cc1C (configuration not stated) returned CHO-K1 Ca PAM 6, CHO-K1 Ca antag 10, CHRM5 agonist -5, M5 PAM -9, CHRM5 antagonist 14 and M1 ag parental 1.
`CCCCC(=O)C1C(=O)NC(=O)NC1=O` gave CHO-K1 Ca PAM 15, CHO-K1 Ca antag -5, CHRM5 agonist 4, M5 PAM 0, CHRM5 antagonist -5 and M1 ag parental 1.
For N#Cc1ccc(NC(=O)CN2CCCC2)cc1Cl the results were CHO-K1 Ca PAM 9, CHO-K1 Ca antag -14, CHRM5 agonist 2, M5 PAM 1, CHRM5 antagonist 11 and M1 ag parental 3.
`O=C1NC(=O)C(=Cc2ccc(OCC(=O)N3CCOCC3)cc2)C(=O)N1` gave CHO-K1 Ca PAM -15, CHO-K1 Ca antag 29*, CHRM5 agonist 0, M5 PAM 0, CHRM5 antagonist -7 and M1 ag parental 0.
Screening O=C1NCN(c2ccccc2)C12CCN(C(c1cccc3ccccc13)c1nnnn1Cc1ccccc1)CC2 (configuration not stated) returned CHO-K1 Ca PAM 12, CHO-K1 Ca antag 6, CHRM5 agonist 6, M5 PAM 9, CHRM5 antagonist 1 and M1 ag parental 1.
C[N+](C)(C)Cc1ccccc1 was read as CHO-K1 Ca PAM -3, CHO-K1 Ca antag 2, CHRM5 agonist 89*, M5 PAM -20, CHRM5 antagonist 65* and M1 ag parental 1.
CCC(CO)(C(=O)OC1C[N+]2(C)CCC1CC2)c1ccccc1 (configuration not stated) was read as CHO-K1 Ca PAM 3, CHO-K1 Ca antag 4, CHRM5 agonist -11, M5 PAM -19, CHRM5 antagonist 99* and M1 ag parental 0.
COc1ccc(CNCCc2c(C)[nH]c3ccc(OC(F)(F)F)cc23)c(OC)c1 was read as CHO-K1 Ca PAM -7, CHO-K1 Ca antag 33*, CHRM5 agonist 22, M5 PAM -21, CHRM5 antagonist 32* and M1 ag parental 37*.
O=c1[nH]c(=O)n(CCc2ccccc2)c(O)c1C=NCCCn1ccnc1 was read as CHO-K1 Ca PAM -6, CHO-K1 Ca antag 62*, CHRM5 agonist -6, M5 PAM -3, CHRM5 antagonist 2 and M1 ag parental 0.
CC(NCc1cccc(Cl)c1Cl)C(O)c1ccccc1 (configuration not stated) was read as CHO-K1 Ca PAM 12, CHO-K1 Ca antag -9, CHRM5 agonist -3, M5 PAM 4, CHRM5 antagonist -9 and M1 ag parental 2.
CCC(=NCc1ccco1)c1c(O)n(-c2ccccc2)c(=O)[nH]c1=O was read as CHO-K1 Ca PAM 7, CHO-K1 Ca antag 29*, CHRM5 agonist 1, M5 PAM 7, CHRM5 antagonist -5 and M1 ag parental -1.
`O=C(Nc1cccc(Cl)c1)OC1CN2CCC1CC2` (configuration not stated) gave CHO-K1 Ca PAM -28, CHO-K1 Ca antag 45*, CHRM5 agonist 9, M5 PAM -27, CHRM5 antagonist 29* and M1 ag parental 16*.
COc1ccc2[nH]c(C)c(CCNCc3cc(OC)c(OC)c(OC)c3)c2c1 was read as CHO-K1 Ca PAM 3, CHO-K1 Ca antag -15, CHRM5 agonist -1, M5 PAM 7, CHRM5 antagonist 1 and M1 ag parental 1.
NCCc1ccc(OCc2ccccc2)c(OCc2ccccc2)c1 was read as CHO-K1 Ca PAM 7, CHO-K1 Ca antag 5, CHRM5 agonist 10, M5 PAM 15, CHRM5 antagonist 2 and M1 ag parental 16*.
Screening COC(=O)C1=C(c2cc3ccccc3o2)C[C@@H]2CC[C@H]1N2C(=O)NCc1ccc(F)cc1 returned CHO-K1 Ca PAM 12, CHO-K1 Ca antag -14, CHRM5 agonist -12, M5 PAM -23, CHRM5 antagonist 9 and M1 ag parental 0.
Screening CC1=C(O)C(=O)C=C2C1=CC=C1C2(C)CCC2(C)C3CC(C)(C(=O)O)CCC3(C)CCC12C (configuration not stated) returned CHO-K1 Ca PAM 6, CHO-K1 Ca antag 37*, CHRM5 agonist 4, M5 PAM -23, CHRM5 antagonist 37* and M1 ag parental 6.
`CN(C)C(CNC(=O)Cc1c(Cl)cccc1Cl)c1ccccc1` (configuration not stated) gave CHO-K1 Ca PAM 8, CHO-K1 Ca antag 6, CHRM5 agonist -12, M5 PAM -16, CHRM5 antagonist 41* and M1 ag parental 0.
CCN(CC(=O)Nc1ccc(C#N)c(Cl)c1)CC(=O)NC1CCS(=O)(=O)C1 (configuration not stated) was read as CHO-K1 Ca PAM -18, CHO-K1 Ca antag 25*, CHRM5 agonist -4, M5 PAM 4, CHRM5 antagonist -9 and M1 ag parental 0.
Screening CCCCn1nnnc1C(c1cccc2ccccc12)N1CCC2(CC1)C(=O)NCN2c1ccccc1 (configuration not stated) returned CHO-K1 Ca PAM -8, CHO-K1 Ca antag 30*, CHRM5 agonist 1, M5 PAM -3, CHRM5 antagonist 2 and M1 ag parental 0.
Screening O=c1[nH]c(=O)n(Cc2ccccc2)c(O)c1C=NCCCn1ccnc1 returned CHO-K1 Ca PAM 14, CHO-K1 Ca antag -8, CHRM5 agonist -4, M5 PAM 8, CHRM5 antagonist -10 and M1 ag parental 1.
O=c1[nH]c2ccccc2n1C1CCN(Cc2ccc(-c3[nH]c4cc5ncnc5cc4nc3-c3ccccc3)cc2)CC1 was read as CHO-K1 Ca PAM -2, CHO-K1 Ca antag 2, CHRM5 agonist 67*, M5 PAM -22, CHRM5 antagonist 14 and M1 ag parental 3.
O=C(Nc1ccc(Cl)cc1)OC1CN2CCC1CC2 (configuration not stated) was read as CHO-K1 Ca PAM 5, CHO-K1 Ca antag 4, CHRM5 agonist -13, M5 PAM -30, CHRM5 antagonist 31* and M1 ag parental 10.
`CCOC(=O)[C@]12Cc3cc(Cl)ccc3[C@H]1N(C1CCCCC1)C(=O)c1ccccc12` gave CHO-K1 Ca PAM 16, CHO-K1 Ca antag 8, CHRM5 agonist 24*, M5 PAM 12, CHRM5 antagonist 2 and M1 ag parental 4.
CN(CCOc1ccc(C=C2C(=O)NC(=O)NC2=O)cc1)c1ccccn1 was read as CHO-K1 Ca PAM 6, CHO-K1 Ca antag -10, CHRM5 agonist -10, M5 PAM 1, CHRM5 antagonist 7 and M1 ag parental 1.
For O=C(Nc1ccccc1Cl)OC1CN2CCC1CC2 (configuration not stated) the results were CHO-K1 Ca PAM 15, CHO-K1 Ca antag -8, CHRM5 agonist -16, M5 PAM -32, CHRM5 antagonist 25 and M1 ag parental 5.
